Each structure is given as a SMILES string. Activity calls are given as the source filed them. No cut-off for these calls is given here.

The species named for series [1] is Homo sapiens. Briefly: Thermal stabilization of human HRAS2 G-quadruplex FAM-CGGGGCGGGGCGGGGGCGGGGGCG-TAMRA DNA assessed as as change in melting temperature at 1:1 DNA:ligand ratio by FRET assay. A digest of the protocol: (§1)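 FRET melting in 50 mM Tris-HCl pH 7.4 with an equimolar ligand:quadruplex ratio (r = 1). Conditions: NRAS RNA and hras-2 in 10 mM KCl; hras-1 in 100 mM KCl, with ΔTM taken from its second transition. Ramp 1 °C/min from 20 to 95 °C after 5 min equilibration. TM and ΔTM (±0.5 K) versus ligand-free quadruplex.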

The species entered for series [2] is Homo sapiens. Briefly: Thermal stabilization of human NRAS G-quadruplex FAM-GGGAGGGGCGGGUCUGGG-TAMRA RNA assessed as change in melting temperature at 1:1 DNA:ligand ratio by FRET assay. An outline of the steps: as §1
For series [3], the species on record is Homo sapiens. In words: Thermal stabilization of human NRAS G-quadruplex FAM-GGGAGGGGCGGGUCUGGG-TAMRA RNA assessed as melting temperature at 1:1 DNA:ligand ratio by FRET assay. A digest of the protocol:
as §1

Series [4] relates to NIH3T3. Briefly: Cellular uptake in mouse NIH/3T3 cells assessed as accumulation in nucleoli at 2.5 uM after 4 hrs by propidium iodide staining-based confocal microscopic analysis. It is filed as ADME, cell-based. The conditions noted are these: nih3t3, 4 h. An outline of the steps:
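NIH 3T3 cells on coverslips treated with 2.5 μM ligand for 2 or 4 h. Fixed with paraformaldehyde, DRP1 immunostained (FITC), nuclei stained with propidium iodide. Confocal imaging with 543 nm excitation of ligand fluorescence.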

Series [5] deals with T-24. In words: Cellular uptake in human T24 cells assessed as accumulation in nucleoli at 2.5 uM after 2 hrs by propidium iodide staining-based confocal microscopic analysis. It is filed as ADME, cell-based. The conditions noted are these: t-24, 2 h. A digest of the protocol: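 T24 cells plated (3 × 10^5) on coverslips and treated after 24 h with 2.5 μM ligand for 2 h. Fixed in 3% paraformaldehyde and permeabilized with Triton X-100. Cytoplasm immunostained for DRP1 with FITC secondary; nuclei stained with propidium iodide plus RNase A. Ligand red fluorescence excited at 543 nm; confocal Z-sections at 2 μm intervals.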

The subject of series [6] is T-24. In words: Cellular uptake in human T24 cells after 4 hrs by FACS flow cytometric analysis in presence of dynasore. The note with it: t-24, 4 h. It is filed as ADME, cell-based. A digest of the protocol:
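T24 cells pretreated 30 min with 80 μM dynasore, then exposed to 5 μM ligand for 4 h. Analysed by flow cytometry (488 nm laser, FL3 680 nm channel), at least 10,000 cells.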

The subject of series [7] is T-24. In words: Cellular uptake in human T24 cells at 0.5 to 10 uM after 8 hrs by flow cytometric analysis. The conditions noted are these: t-24, 8 h. It is filed as ADME, cell-based. A digest of the protocol:
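Cells plated at 5 × 10^4 per well and treated next day with ligand at […] for 8 h. Then trypsinized, resuspended in PBS and analysed by flow cytometry (488 nm excitation, FL3 680 nm, log scale), at least 10,000 cells per sample. Uptake read from intrinsic ligand red fluorescence.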
(In flow cytometry, cells or beads pass a laser one at a time.)

For another series, the system named is Salmonidae. In words: Thermal stabilization of salmon sperm duplex DNA assessed as melting temperature by FRET assay.
The species named for series [8] is Homo sapiens. Briefly: Thermal stabilization of human HRAS1 G-quadruplex FAM-TCGGGTTGCGGGCGCAGGGCACGGGCG-TAMRA DNA assessed as change in melting temperature at 1:5 DNA:ligand ratio by FRET assay. A digest of the protocol:
(§2)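 FRET melting of 200 nM dual-labelled quadruplex in 50 mM Tris-HCl with KCl (100 mM for htelo and hras-1, 10 mM for KRAS and hras-2). Ligand at r = 5 ([ligand]/[quadruplex]; hras-2 tabulated at r = 4). Samples held 5 min at 20 °C, then heated 1 °C/min to 95 °C. ΔTM is the TM with ligand minus TM without ligand (±0.5 K). For hras-1 both biphasic transitions are given.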

The species named for a further series is Mus musculus. Briefly: Thermal stabilization of mouse KRAS G-quadruplex FAM-GCGGGAGGGAGGGAAGGAGGGAGGGAGGGAG-TAMRA DNA assessed as change in melting temperature at 1:5 DNA:ligand ratio by FRET assay. A digest of the protocol: as §2
For series [9], the species on record is Homo sapiens. In words: Thermal stabilization of human telomeric G-quadruplex FAM-TTAGGGTTAGGGTTAGGGTTAGGG-TAMRA DNA assessed as change in melting temperature at 1:5 DNA:ligand ratio by FRET assay. A digest of the protocol:
as §2

Series [10] relates to T-24. In words: Binding affinity to wild type HRAS quadruplex DNA in human T24 cells assessed as reduction in gene expression compound treated for 24 hrs prior to transfection measured 72 hrs post transfection by dual-luciferase reporter gene assay relative to control. It is filed as cell-based. In general terms: A reporter such as luciferase makes a cellular process visible.

For series [11], the system named is T-24. Briefly: Induction of apoptosis in human T24 cells by caspase 3/7 assay. It is filed as functional, cell-based.
In series [12] the test system is T-24. In words: Antiproliferative activity against human T24 cells by trypan blue assay. It is filed as functional, cell-based.
The test system of series [13] is T-24. Briefly: Cell cycle arrest in human T24 cells assessed as accumulation at G0/G1 phase at 10 uM after 48 to 72 hrs by FACS analysis relative to control. It is filed as functional. A digest of the protocol:
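T24 cells treated with 10 μM ligand for 48 or 72 h. Fixed 1 h at 4 °C in 70% ethanol, then stained with propidium iodide 0.05 mg/mL plus RNase A 0.1 mg/mL for 30 min at room temperature. Analysed by FACS (FL2). Phase percentages compared with control by t-test (p < 0.05).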

The subject of another series is HEK293. Briefly: Cell cycle arrest in human HEK293 cells expressing wild type HRAS assessed as accumulation at G2/M phase at 10 uM after 24 hrs by FACS analysis. It is filed as functional, cell-based. An outline of the steps:
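HEK293 cells (wild-type HRAS) treated with ligand for 24 h. Ethanol-fixed, stained with propidium iodide/RNase A, and analysed by FACS (FL2) for G0/G1, S and G2/M fractions.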

Series [14] deals with T-24. In words: Binding affinity to HRAS G-quadruplex DNA in human T24 cells assessed as reduction in p21HRAS level at 5 uM after 72 hrs by immunoblotting analysis relative to control. The arrangement: scale not given: the % may be the effect or the level left. It is filed as cell-based. A digest of the protocol:
(§3)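 T24 cells treated with 5 μM ligand for 48 or 72 h. Lysates (30 μg) run on 12% SDS-PAGE and immunoblotted with monoclonal anti-HRAS and β-actin antibodies, with HRP detection. HRAS level = (p21HRAS/β-actin treated)/(p21HRAS/β-actin untreated) × 100.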
Background: A western blot detects proteins with antibodies after separation by electrophoresis.

A further series deals with T-24 (Homo sapiens). Briefly: Cellular uptake in human T24 cells after 4 hrs by FACS flow cytometric analysis in presence of dynasore. The conditions noted are these: t24, 4 h.
Series [15] relates to T-24. Briefly: Cellular uptake in human T24 cells at 4 degC by FACS flow cytometric analysis. It is filed as ADME, cell-based. A digest of the protocol: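 T24 cells incubated with ligand at 4 °C or 37 °C. Intracellular ligand fluorescence measured by flow cytometry in the FL3 (680 nm) channel.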
For series [16], the system named is T-24. Briefly: Binding affinity to HRAS G-quadruplex DNA in human T24 cells assessed as reduction in p21HRAS level at 5 uM after 48 hrs by immunoblotting analysis. It is filed as cell-based. An outline of the steps:
as §3

In series [17] the test system is NIH3T3. In words: Cellular uptake in mouse NIH/3T3 cells after 4 hrs by FACS flow cytometric analysis in presence of dynasore. It is filed as ADME, cell-based. The note with it: nih3t3, 4 h.
For series [18], the system named is T-24. Briefly: Binding affinity to HRAS G-quadruplex DNA in human T24 cells assessed as reduction in p21HRAS level at 5 uM after 72 hrs by immunoblotting analysis relative to control.

As to `N=C(N)NCCCNc1c2c(c(NCCCNC(=N)N)c3sccc13)C(=O)c1ccccc1C2=O`, the deltaTm was 3 K in the series filed under Homo sapiens [1]; 11 K in the series filed under Homo sapiens [2]; 19 K in the series listed under Homo sapiens [8]; 33 K in the series listed under Mus musculus; 21 K in the series listed under Homo sapiens [9]. For the same compound, the Tm in the series listed under Homo sapiens [3] turned out to be 88 °C. The Drug uptake result with NIH3T3 [4], in the series on T-24 [5], in the series on T-24 [6], in the series on T-24 [7] and in the series on T-24 (Homo sapiens) was “Active” throughout. The result in the series with Salmonidae was Active. Further, the Activity result with T-24 [10] is “Dose-dependent effect”; in the series on T-24 [13], 63%; in the series with T-24 [14], 20%. Moreover, the result with T-24 [11], in the series on T-24 [12] and in the series on HEK293 was inactive.

As for `N=C(N)NCCCCNc1c2c(c(NCCCCNC(=N)N)c3sccc13)C(=O)c1ccccc1C2=O`, the deltaTm in the series filed under Homo sapiens [1] is 7 K; in the series listed under Homo sapiens [2] it was > 13 K; in the series listed under Homo sapiens [8], 20 K; in the series listed under Mus musculus, 35 K; in the series filed under Homo sapiens [9], 34 K. Moreover, the Tm in the series listed under Homo sapiens [3] is > 90 °C. The Drug uptake entry with NIH3T3 [4], in the series on T-24 [15], in the series on T-24 [6], in the series on T-24 [7] and in the series with T-24 (Homo sapiens) was “Active” in each case. The result with Salmonidae and in the series on T-24 [16] was Active. Besides, the Activity entry was “Dose-dependent effect” in the series on T-24 [10], 63% in the series with T-24 [13] and 20% in the series on T-24 [14]. For the same compound, the outcome in the series with T-24 [11], with T-24 [12] and with HEK293 was inactive.

Take `N=C(N)NCCNc1c2c(c(NCCNC(=N)N)c3sccc13)C(=O)c1ccccc1C2=O`: the deltaTm in the series listed under Homo sapiens [1] came out at 3 K; in the series filed under Homo sapiens [2] it was 5 K; in the series listed under Homo sapiens [8], 12 K; in the series filed under Mus musculus, 15 K; in the series listed under Homo sapiens [9], 14 K. Moreover, the Tm in the series filed under Homo sapiens [3] is 82 °C. Besides, the Drug uptake entry with NIH3T3 [4] was “Active”; with T-24 [5] it was “Active”; in the series with NIH3T3 [17], “Active”; in the series on T-24 [15] it was “Active”; with T-24 [6], “Not Active”; in the series on T-24 [7], “Active”. The outcome in the series with Salmonidae and in the series with T-24 [16] was Active. For the same compound, the figures for the Activity entry with T-24 [10], in the series with T-24 [13] and in the series with T-24 [14] were “Dose-dependent effect”, 63% and 20%, respectively. Further, the outcome with T-24 [11], in the series on T-24 [12] and with HEK293 was inactive.

On to `N=C(N)NCCCNc1c2c(c(NCCNC(=N)N)c3sccc13)C(=O)c1ccccc1C2=O`, for which the deltaTm in the series filed under Homo sapiens [1] worked out at 3 K; in the series filed under Homo sapiens [2] it was 11 K; in the series filed under Homo sapiens [8], 16 K; in the series filed under Mus musculus, 28 K; in the series filed under Homo sapiens [9], 23 K. Moreover, the Tm in the series filed under Homo sapiens [3] worked out at 88 °C. Moreover, the Drug uptake result in the series with NIH3T3 [4] was “Active”; in the series with T-24 [5], “Active”; with NIH3T3 [17] it was “Active”; in the series with T-24 [6] it was “Not Active”; in the series with T-24 [7], “Active”. For the same compound, the outcome with Salmonidae and in the series with T-24 [18] was Active. Besides, the Activity result is “Dose-dependent effect” with T-24 [10], 63% in the series on T-24 [13] and 20% in the series with T-24 [14]. For the same compound, the outcome in the series with T-24 [11], in the series on T-24 [12] and in the series on HEK293 was inactive.

Turning to `N=C(N)NCCCNc1c2c(c(NCCNC(=N)N)c3ccsc13)C(=O)c1ccccc1C2=O`, the deltaTm turned out to be 4 K in the series listed under Homo sapiens [1]; 9 K in the series filed under Homo sapiens [2]; 13 K in the series listed under Homo sapiens [8]; 27 K in the series listed under Mus musculus; 21 K in the series listed under Homo sapiens [9]. Moreover, in the series listed under Homo sapiens [3], the Tm amounted to 86 °C. Further, the Drug uptake result with T-24 [5], in the series with T-24 [6], in the series on T-24 [7] and in the series with T-24 (Homo sapiens) was “Active” each time. Also, the result with Salmonidae and with T-24 [18] was Active. Also, the Activity entry is “Dose-dependent effect” with T-24 [10], 63% with T-24 [13] and 20% in the series on T-24 [14]. Further, the result with T-24 [11], in the series on T-24 [12] and in the series on HEK293 was inactive.

(Values after ChEMBL document CHEMBL2346582, “Guanidino anthrathiophenediones as G-quadruplex binders: uptake, intracellular localization, and anti-Harvey-Ras gene activity in bladder cancer cells” (J Med Chem, 2013).)
